Calls of active or inactive are those of the source. No cut-off for these calls is given here. Square brackets hold non-standard residues; d marks the D form. Peptide text beside a SMILES is read from it. * marks the point of attachment. Sta = CC(C)C[C@H](N)[C@@H](O)CC(=O)O; Isovaleryl = CC(C)CC(=O)*; NHIsopentyl = CC(C)CCN*
What was measured:
Pepsin A = Pepsin A (Sus scrofa, UniProt P00791); assay: The compound was tested for inhibition of carboxyl protease (pepsin) inhibition
Method in brief: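 Porcine pepsin was assayed spectrophotometrically with the heptapeptide substrate Phe-Gly-His-Phe(NO2)-Phe-Ala-Phe-OMe (Km 4.0×10^-5 M). Fractional velocity (Vi/V0) was plotted against inhibitor concentration to obtain IC50. IC50 was converted to Ki with Cha's equation, Ki = (IC50 − Et/2)(1 + S/Km)^-1, using total enzyme and substrate concentrations. Time-dependent inhibitors were preincubated with enzyme for 10 min, and steady-state velocities were used.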

Pepsin A (Sus scrofa) [1] = target: Pepsin A (Sus scrofa) (UniProt P00791); assay: The compound was tested for time dependent inhibition against carboxyl protease (pepsin); Yes
Pepsin A (Sus scrofa) [2] = target: Pepsin A (Sus scrofa) (UniProt P00791); assay: The compound was tested for time dependent inhibition against carboxyl protease (pepsin); No inhibition

Pepsin A (Sus scrofa), sequence (P00791 60-385 limits assumed): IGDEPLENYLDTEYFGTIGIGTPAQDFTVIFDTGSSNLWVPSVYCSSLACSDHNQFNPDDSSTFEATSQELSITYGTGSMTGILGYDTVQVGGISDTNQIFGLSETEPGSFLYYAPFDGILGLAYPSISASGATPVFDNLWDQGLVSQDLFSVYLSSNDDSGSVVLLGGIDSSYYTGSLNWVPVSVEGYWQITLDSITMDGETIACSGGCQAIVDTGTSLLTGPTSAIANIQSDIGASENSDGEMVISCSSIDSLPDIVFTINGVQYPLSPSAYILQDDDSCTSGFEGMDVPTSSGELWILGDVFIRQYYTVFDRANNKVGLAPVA
Pepsin A, sequence (P00791 whole entry): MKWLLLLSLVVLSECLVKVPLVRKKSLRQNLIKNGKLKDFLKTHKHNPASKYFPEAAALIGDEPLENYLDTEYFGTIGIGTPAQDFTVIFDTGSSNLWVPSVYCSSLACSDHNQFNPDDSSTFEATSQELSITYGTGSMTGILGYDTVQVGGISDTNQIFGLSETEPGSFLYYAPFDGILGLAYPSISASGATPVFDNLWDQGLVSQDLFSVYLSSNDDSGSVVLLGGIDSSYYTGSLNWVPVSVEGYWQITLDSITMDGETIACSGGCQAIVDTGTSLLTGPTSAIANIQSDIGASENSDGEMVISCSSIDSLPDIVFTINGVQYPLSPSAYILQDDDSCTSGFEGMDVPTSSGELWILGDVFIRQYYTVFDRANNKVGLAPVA

| SMILES | Ki (Pepsin A) | TDI (Pepsin A (Sus scrofa) [1]) | TDI (Pepsin A (Sus scrofa) [2]) |
| --- | --- | --- | --- |
| CC(C)CCNC(=O)[C@H](C)NC(=O)C[C@H](O)[C@H](CC(C)C)NC(=O)[C@@H](NC(=O)[C@@H](NC(=O)CC(C)C)C(C)C)C(C)C (Isovaleryl-VV[Sta]A-NHIsopentyl) | ~0.1 nM | Active |  |
| CC(C)CCNC(=O)[C@H](C)NC(=O)C[C@H](O)[C@H](CC(C)C)NC(=O)[C@@H](NC(=O)CC(C)C)C(C)C | 2.9 nM | Active |  |
| CCC(C)C(=O)N[C@H](C(=O)N[C@@H](CC(C)C)[C@@H](O)CC(=O)N[C@@H](C)C(=O)NCCC(C)C)C(C)C (stereo not given in full) | 0.31 nM | Active |  |
| CCC(CC)C(=O)N[C@H](C(=O)N[C@@H](CC(C)C)[C@@H](O)CC(=O)N[C@@H](C)C(=O)NCCC(C)C)C(C)C | 0.18 nM | Active |  |
| CC(C)CCNC(=O)[C@H](C)NC(=O)C[C@H](O)[C@H](CC(C)C)NC(=O)[C@@H](NC(=O)OC(C)C)C(C)C | 8.6 nM |  | inactive |
| CC(C)CCNC(=O)[C@H](C)NC(=O)C[C@H](O)[C@H](CC(C)C)NC(=O)[C@@H](NC(=O)OC(C)(C)C)C(C)C | 170 nM |  | inactive |
| CC(C)CCNC(=O)[C@H](C)NC(=O)C[C@H](O)[C@H](CC(C)C)NC(=O)[C@@H](NC(=O)C(C)C)C(C)C | 1.6 nM | Active |  |
| CC(C)CCNC(=O)[C@H](C)NC(=O)C[C@H](O)[C@H](CC(C)C)NC(=O)[C@@H](NC(=O)CC(C)(C)C)C(C)C | 7.5 nM |  | inactive |
| CC(C)CCNC(=O)[C@H](C)NC(=O)C[C@H](O)[C@H](CC(C)C)NC(=O)[C@@H](NC(=O)[C@H](NC(=O)OC(C)(C)C)C(C)C)C(C)C | 11 nM | Active |  |
| CC(C)CCNC(=O)[C@H](C)NC(=O)C[C@H](O)[C@H](CC(C)C)NC(=O)[C@@H](NC(=O)[C@@H](NC(=O)OC(C)(C)C)C(C)C)C(C)C | ~6 nM | Active |  |
